# Data: ChEMBL document CHEMBL5058577, “EUbOPEN Chemogenomics Library 2 (Multiplex)” (2022)
# Test system: Fibroblast
# Experiment: Multiplex assay against human fibroblast
# Format: toxicity, cell-based
# Procedure, shortened: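 Cells stained live at seeding with Hoechst33342, BioTracker Green Microtubule Cytoskeleton Dye, MitoTracker Red and Annexin V Alexa Fluor 680 were imaged on a CQ1 microscope at 37°C and 5% CO2 after compound addition. Their classification by CellPathfinder machine-learning gating ran from Hoechst high-intensity objects versus normal cells, to healthy, pyknosed or fragmented nuclei among normal cells, to mitotic or apoptotic among pyknosed cells. Tubulin, mitochondrial-mass and membrane-permeability phenotypes are per cents of healthy-nucleus cells.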
# [1] = 12 h, 1 µM, compound concentration 1 uM, replicate 1
# [2] = 12 h, 1 µM, compound concentration 1 uM, replicate 2
# [3] = 12 h, 10 µM, compound concentration 10 uM, replicate 1
# [4] = 12 h, 10 µM, compound concentration 10 uM, replicate 2
# [5] = 24 h, 1 µM, compound concentration 1 uM, replicate 1
# [6] = 24 h, 1 µM, compound concentration 1 uM, replicate 2
# [7] = 24 h, 10 µM, compound concentration 10 uM, replicate 1
# [8] = 24 h, 10 µM, compound concentration 10 uM, replicate 2
# [9] = 48 h, 1 µM, compound concentration 1 uM, replicate 1
# [10] = 48 h, 1 µM, compound concentration 1 uM, replicate 2
# [11] = 48 h, 10 µM, compound concentration 10 uM, replicate 1
# [12] = 48 h, 10 µM, compound concentration 10 uM, replicate 2
structure (smiles),measurement,setting,value
CC(C)c1noc(N2CCC(COc3ccc(-c4ccc(S(C)(=O)=O)cc4)nc3)CC2)n1 [GSK-1292263],Population Apoptotic (%),[1],38%
same,Population Fragmented Nuclei (%),[1],14%
same,Population Healthy Nuclei (%),[1],74%
same,Population Hoechst High Intensity Objects (%),[1],2%
same,Population Membrane Permeable-Phenotype (%),[1],0%
same,Population Mitochondria Different-Phenotype (%),[1],1%
same,Population Mitotic Cells (%),[1],61%
same,Population Normal (%),[1],97%
same,Population Pyknosed Nuclei (%),[1],11%
same,Population Tubulin-Different-Phenotype (%),[1],21%
same,Total Cell Count,[1],189
same,Population Apoptotic (%),[2],29%
same,Population Fragmented Nuclei (%),[2],18%
same,Population Healthy Nuclei (%),[2],50%
same,Population Hoechst High Intensity Objects (%),[2],6%
same,Population Membrane Permeable-Phenotype (%),[2],4%
same,Population Mitochondria Different-Phenotype (%),[2],5%
same,Population Mitotic Cells (%),[2],70%
same,Population Normal (%),[2],93%
same,Population Pyknosed Nuclei (%),[2],31%
same,Population Tubulin-Different-Phenotype (%),[2],41%
same,Total Cell Count,[2],149
same,Population Apoptotic (%),[3],39%
same,Population Fragmented Nuclei (%),[3],8%
same,Population Healthy Nuclei (%),[3],65%
same,Population Hoechst High Intensity Objects (%),[3],3%
same,Population Membrane Permeable-Phenotype (%),[3],1%
same,Population Mitochondria Different-Phenotype (%),[3],5%
same,Population Mitotic Cells (%),[3],60%
same,Population Normal (%),[3],96%
same,Population Pyknosed Nuclei (%),[3],26%
same,Population Tubulin-Different-Phenotype (%),[3],39%
same,Total Cell Count,[3],162
same,Population Apoptotic (%),[4],35%
same,Population Fragmented Nuclei (%),[4],26%
same,Population Healthy Nuclei (%),[4],45%
same,Population Hoechst High Intensity Objects (%),[4],2%
same,Population Membrane Permeable-Phenotype (%),[4],6%
same,Population Mitochondria Different-Phenotype (%),[4],10%
same,Population Mitotic Cells (%),[4],64%
same,Population Normal (%),[4],97%
same,Population Pyknosed Nuclei (%),[4],27%
same,Population Tubulin-Different-Phenotype (%),[4],61%
same,Total Cell Count,[4],145
same,Population Apoptotic (%),[5],50%
same,Population Fragmented Nuclei (%),[5],9%
same,Population Healthy Nuclei (%),[5],78%
same,Population Hoechst High Intensity Objects (%),[5],3%
same,Population Membrane Permeable-Phenotype (%),[5],1%
same,Population Mitochondria Different-Phenotype (%),[5],0%
same,Population Mitotic Cells (%),[5],50%
same,Population Normal (%),[5],96%
same,Population Pyknosed Nuclei (%),[5],11%
same,Population Tubulin-Different-Phenotype (%),[5],17%
same,Total Cell Count,[5],182
same,Population Apoptotic (%),[6],44%
same,Population Fragmented Nuclei (%),[6],20%
same,Population Healthy Nuclei (%),[6],53%
same,Population Hoechst High Intensity Objects (%),[6],7%
same,Population Membrane Permeable-Phenotype (%),[6],4%
same,Population Mitochondria Different-Phenotype (%),[6],2%
same,Population Mitotic Cells (%),[6],55%
same,Population Normal (%),[6],92%
same,Population Pyknosed Nuclei (%),[6],25%
same,Population Tubulin-Different-Phenotype (%),[6],41%
same,Total Cell Count,[6],142
same,Population Apoptotic (%),[7],52%
same,Population Fragmented Nuclei (%),[7],12%
same,Population Healthy Nuclei (%),[7],67%
same,Population Hoechst High Intensity Objects (%),[7],2%
same,Population Membrane Permeable-Phenotype (%),[7],1%
same,Population Mitochondria Different-Phenotype (%),[7],5%
same,Population Mitotic Cells (%),[7],47%
same,Population Normal (%),[7],97%
same,Population Pyknosed Nuclei (%),[7],20%
same,Population Tubulin-Different-Phenotype (%),[7],50%
same,Total Cell Count,[7],168
same,Population Apoptotic (%),[8],46%
same,Population Fragmented Nuclei (%),[8],21%
same,Population Healthy Nuclei (%),[8],55%
same,Population Hoechst High Intensity Objects (%),[8],3%
same,Population Membrane Permeable-Phenotype (%),[8],10%
same,Population Mitochondria Different-Phenotype (%),[8],10%
same,Population Mitotic Cells (%),[8],53%
same,Population Normal (%),[8],96%
same,Population Pyknosed Nuclei (%),[8],23%
same,Population Tubulin-Different-Phenotype (%),[8],56%
same,Total Cell Count,[8],123
same,Population Apoptotic (%),[9],66%
same,Population Fragmented Nuclei (%),[9],19%
same,Population Healthy Nuclei (%),[9],74%
same,Population Hoechst High Intensity Objects (%),[9],3%
same,Population Membrane Permeable-Phenotype (%),[9],0%
same,Population Mitochondria Different-Phenotype (%),[9],1%
same,Population Mitotic Cells (%),[9],33%
same,Population Normal (%),[9],96%
same,Population Pyknosed Nuclei (%),[9],6%
same,Population Tubulin-Different-Phenotype (%),[9],22%
same,Total Cell Count,[9],193
same,Population Apoptotic (%),[10],54%
same,Population Fragmented Nuclei (%),[10],27%
same,Population Healthy Nuclei (%),[10],47%
same,Population Hoechst High Intensity Objects (%),[10],8%
same,Population Membrane Permeable-Phenotype (%),[10],13%
same,Population Mitochondria Different-Phenotype (%),[10],4%
same,Population Mitotic Cells (%),[10],45%
same,Population Normal (%),[10],91%
same,Population Pyknosed Nuclei (%),[10],24%
same,Population Tubulin-Different-Phenotype (%),[10],55%
same,Total Cell Count,[10],156
same,Population Apoptotic (%),[11],63%
same,Population Fragmented Nuclei (%),[11],13%
same,Population Healthy Nuclei (%),[11],65%
same,Population Hoechst High Intensity Objects (%),[11],2%
same,Population Membrane Permeable-Phenotype (%),[11],0%
same,Population Mitochondria Different-Phenotype (%),[11],8%
same,Population Mitotic Cells (%),[11],36%
same,Population Normal (%),[11],97%
same,Population Pyknosed Nuclei (%),[11],20%
same,Population Tubulin-Different-Phenotype (%),[11],48%
same,Total Cell Count,[11],164
same,Population Apoptotic (%),[12],50%
same,Population Fragmented Nuclei (%),[12],31%
same,Population Healthy Nuclei (%),[12],51%
same,Population Hoechst High Intensity Objects (%),[12],0%
same,Population Membrane Permeable-Phenotype (%),[12],9%
same,Population Mitochondria Different-Phenotype (%),[12],14%
same,Population Mitotic Cells (%),[12],50%
same,Population Normal (%),[12],100%
same,Population Pyknosed Nuclei (%),[12],17%
same,Population Tubulin-Different-Phenotype (%),[12],76%
same,Total Cell Count,[12],125
